{"source": "ChEMBL document CHEMBL1141134", "about": "“Scaffold hopping with molecular field points: identification of a cholecystokinin-2 (CCK2) receptor pharmacophore and its use in the design of a prototypical series of pyrrole- and imidazole-based CCK2 antagonists” (J Med Chem, 2005)", "key": {"[1]": {"target": "T1, Cholecystokinin receptor type A (Cavia porcellus, UniProt Q63931)", "T1 sequence (Q63931 whole entry)": "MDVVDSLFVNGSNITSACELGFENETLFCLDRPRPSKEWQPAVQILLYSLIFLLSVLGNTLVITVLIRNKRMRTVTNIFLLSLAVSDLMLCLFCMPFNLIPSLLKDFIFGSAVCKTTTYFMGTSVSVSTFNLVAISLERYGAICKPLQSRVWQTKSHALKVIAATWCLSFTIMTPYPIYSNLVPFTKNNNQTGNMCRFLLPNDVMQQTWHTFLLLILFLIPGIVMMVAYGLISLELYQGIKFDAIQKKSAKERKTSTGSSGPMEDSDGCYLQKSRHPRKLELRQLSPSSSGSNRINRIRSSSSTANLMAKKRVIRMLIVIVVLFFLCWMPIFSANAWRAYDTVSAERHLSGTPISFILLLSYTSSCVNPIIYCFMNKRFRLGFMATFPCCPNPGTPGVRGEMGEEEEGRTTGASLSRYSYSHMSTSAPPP", "test": "Inhibition of 20 pM [125I]BH-CCK-8S binding to guinea pig pancreas membrane Cholecystokinin 1 receptor", "method_in_brief": "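Competition binding in guinea pig pancreas cell homogenates against 20 pM [125I]BH-CCK-8S; pKi ± SEM derived from at least three separate experiments.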"}, "[2]": {"target": "T2, Gastrin/cholecystokinin type B receptor (Mus musculus, UniProt P56481)", "T2 sequence (P56481 whole entry)": "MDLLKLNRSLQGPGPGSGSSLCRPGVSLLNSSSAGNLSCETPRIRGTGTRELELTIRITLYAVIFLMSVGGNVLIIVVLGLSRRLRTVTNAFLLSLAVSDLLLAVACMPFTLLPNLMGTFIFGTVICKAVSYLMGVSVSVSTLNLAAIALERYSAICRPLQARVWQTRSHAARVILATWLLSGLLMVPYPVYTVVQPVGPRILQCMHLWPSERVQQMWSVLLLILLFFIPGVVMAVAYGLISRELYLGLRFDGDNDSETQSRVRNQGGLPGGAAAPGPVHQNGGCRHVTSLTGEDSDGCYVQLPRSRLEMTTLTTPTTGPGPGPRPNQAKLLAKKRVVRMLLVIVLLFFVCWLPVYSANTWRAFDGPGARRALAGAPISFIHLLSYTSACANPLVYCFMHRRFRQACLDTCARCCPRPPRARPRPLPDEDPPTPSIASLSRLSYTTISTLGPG", "test": "Inhibition of 20 pM [125I]BH-CCK-8S binding to mouse cortical membrane Cholecystokinin 2 receptor", "method_in_brief": "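Competition binding in mouse cortical membrane homogenates against 20 pM [125I]BH-CCK-8S tracer; pKi ± SEM from at least three separate experiments.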"}, "[3]": {"test": "Percent material excreted unchanged was detected in the bile by i.v. administration (10 uM/Kg) to anesthetized rat", "assay_type": "ADME", "details": "iv, read-out: Activity", "method_in_brief": "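Anesthetized rats dosed iv bolus at 10 μmol/kg; bile duct cannulated, bile collected in 15 min intervals over 150 min total; unchanged compound measured by HPLC, reported as percent excreted.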"}, "[4]": {"test": "Log D value was measured in octanol/buffer (pH 7.5)", "assay_type": "physicochemical", "method_in_brief": "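Partition between octanol and buffer at pH 7.5.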"}, "[5]": {"test": "Percent material excreted unchanged was detected in the bile by i.v. administration (1 or 10 uM/Kg) to anesthetized rat", "assay_type": "ADME", "details": "iv, read-out: Activity", "method_in_brief": "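Anesthetized rats, iv bolus at 1 or 10 μmol/kg; bile duct cannulated, bile collected in 15 min intervals over 150 min total; unchanged compound in bile quantified by HPLC, expressed as percent of dose. Compounds given as bis(N-methyl-D-glucamine) salts.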"}, "[6]": {"target": "T3, Gastrin/cholecystokinin type B receptor (Mus musculus) (UniProt P56481)", "T3 sequence (whole entry)": "T2 sequence (P56481 whole entry)", "test": "Loss of Cholecystokinin 2 receptor activity relative to parent compound", "assay_type": "functional"}}}
{"smiles": "O=C(O)c1cc(NC(=O)c2cc(-c3ccccc3)[nH]c2CC2CCCCCC2)cc(C(=O)O)c1", "values": [{"measurement": "Ki", "setting": "[1]", "result": 7940, "unit": "nM"}, {"measurement": "Ki", "setting": "[2]", "result": 251, "unit": "nM"}]}
{"smiles": "CNC[C@H](O)[C@@H](O)[C@H](O)[C@H](O)CO.O=C(O)c1cc(NC(=O)c2cc(-c3ccc4ccccc4c3)[nH]c2CC2CCCCCC2)cc(C(=O)O)c1", "values": [{"measurement": "dose excreted", "setting": "[3]", "result": 59, "unit": "%"}, {"measurement": "Ki", "setting": "[1]", "result": 2510, "unit": "nM"}, {"measurement": "logD", "setting": "[4]", "result": 1.4}, {"measurement": "Ki", "setting": "[2]", "result": 200, "unit": "nM"}]}
{"smiles": "CNC[C@H](O)[C@@H](O)[C@H](O)[C@H](O)CO.O=C(O)c1cc(NC(=O)[C@H](Cc2ccccc2)NC(=O)c2cc3[nH]cnc3cc2C(=O)NCC23CC4CC(CC(C4)C2)C3)cc(C(=O)O)c1", "values": [{"measurement": "Ki", "setting": "[1]", "result": 1580, "unit": "nM"}, {"measurement": "logD", "setting": "[4]", "result": -2.3}, {"measurement": "Ki", "setting": "[2]", "result": 5.01, "unit": "nM"}, {"measurement": "dose excreted", "setting": "[5]", "result": 45, "unit": "%"}]}
{"smiles": "O=C(O)c1cc(NC(=O)c2[nH]c(-c3ccc4[nH]ccc4c3)nc2CC2CCCCCC2)cc(C(=O)O)c1", "values": [{"measurement": "Ki", "setting": "[1]", "result": 5010, "unit": "nM"}, {"measurement": "Ki", "setting": "[2]", "result": 1000, "unit": "nM"}]}
{"smiles": "O=C(O)c1cc(NC(=O)c2cc(-c3ccccc3)[nH]c2CCC23CC4CC(CC(C4)C2)C3)cc(C(=O)O)c1", "values": [{"measurement": "Ki", "setting": "[1]", "result": 5010, "unit": "nM"}, {"measurement": "Ki", "setting": "[2]", "result": 200, "unit": "nM"}]}
{"smiles": "O=C(O)c1cc(NC(=O)[C@H](Cc2ccccc2)NC(=O)c2ccccc2C(=O)NCC23CC4CC(CC(C4)C2)C3)cc(C(=O)O)c1", "values": [{"measurement": "Ki", "setting": "[2]", "result": 31.6, "unit": "nM"}]}
{"smiles": "O=C(O)c1cc(NC(=O)c2[nH]c(-c3ccccc3)nc2CC2CCCCCC2)cc(C(=O)O)c1", "values": [{"measurement": "Ki", "setting": "[1]", "result": 7940, "unit": "nM"}]}
{"smiles": "CNC[C@H](O)[C@@H](O)[C@H](O)[C@H](O)CO.O=C(O)c1cccc(NC(=O)c2[nH]c(-c3ccc4ccccc4c3)nc2CC2CCCCCC2)c1", "values": [{"measurement": "dose excreted", "setting": "[3]", "result": 5, "unit": "%"}, {"measurement": "logD", "setting": "[4]", "result": 2.8}, {"measurement": "Ki", "setting": "[2]", "result": 794, "unit": "nM"}]}
{"smiles": "CNC[C@H](O)[C@@H](O)[C@H](O)[C@H](O)CO.O=C(Nc1cc(CO)cc(CO)c1)c1[nH]c(-c2ccc3ccccc3c2)nc1CC1CCCCCC1", "values": [{"measurement": "dose excreted", "setting": "[3]", "result": 1, "unit": "%"}, {"measurement": "Ki", "setting": "[1]", "result": 3160, "unit": "nM"}, {"measurement": "logD", "setting": "[4]", "result": "> 4"}, {"measurement": "Ki", "setting": "[2]", "result": 3980, "unit": "nM"}]}
{"smiles": "CNC[C@H](O)[C@@H](O)[C@H](O)[C@H](O)CO.O=C(O)c1cccc(NC(=O)[C@H](Cc2ccccc2)NC(=O)c2cc3[nH]cnc3cc2C(=O)NCC23CC4CC(CC(C4)C2)C3)c1", "values": [{"measurement": "Ki", "setting": "[1]", "result": 5010, "unit": "nM"}, {"measurement": "logD", "setting": "[4]", "result": 1.1}, {"measurement": "Ki", "setting": "[2]", "result": 398, "unit": "nM"}, {"measurement": "dose excreted", "setting": "[5]", "result": 39, "unit": "%"}]}
{"smiles": "CNC[C@H](O)[C@@H](O)[C@H](O)[C@H](O)CO.O=C(O)c1cccc(NC(=O)c2cc(-c3ccc4ccccc4c3)[nH]c2CC2CCCCCC2)c1", "values": [{"measurement": "dose excreted", "setting": "[3]", "result": 6, "unit": "%"}, {"measurement": "Ki", "setting": "[1]", "result": 3980, "unit": "nM"}, {"measurement": "logD", "setting": "[4]", "result": 2.9}, {"measurement": "Ki", "setting": "[2]", "result": 1260, "unit": "nM"}]}
{"smiles": "O=C(O)c1cc(NC(=O)[C@H](Cc2ccccc2)NC(=O)C2C3c4ccccc4C(c4ccccc43)C2C(=O)NCC23CC4CC(CC(C4)C2)C3)cc(C(=O)O)c1", "note": "(some centres not stated)", "values": [{"measurement": "Ki", "setting": "[1]", "result": 2000, "unit": "nM"}]}
{"smiles": "O=C(O)c1cc(NC(=O)c2[nH]c(-c3ccccc3)nc2CCC23CC4CC(CC(C4)C2)C3)cc(C(=O)O)c1", "values": [{"measurement": "Ki", "setting": "[1]", "result": 6310, "unit": "nM"}, {"measurement": "Ki", "setting": "[2]", "result": 631, "unit": "nM"}]}
{"smiles": "CN(C(=O)[C@H](Cc1ccccc1)NC(=O)c1cc2[nH]cnc2cc1C(=O)NCC12CC3CC(CC(C3)C1)C2)c1cc(C(=O)O)cc(C(=O)O)c1", "values": [{"measurement": "Ki", "setting": "[1]", "result": 3980, "unit": "nM"}, {"measurement": "Activity", "setting": "[6]", "result": 2}]}
{"smiles": "O=C(O)CCNC(=O)c1cc(-c2ccccc2)[nH]c1CC12CC3CC(CC(C3)C1)C2", "values": [{"measurement": "Ki", "setting": "[1]", "result": 10000, "unit": "nM"}, {"measurement": "Ki", "setting": "[2]", "result": 3160, "unit": "nM"}]}
{"smiles": "O=C(O)c1cc(NC(=O)c2cc(-c3ccccc3)[nH]c2CC23CC4CC(CC(C4)C2)C3)cc(C(=O)O)c1", "values": [{"measurement": "Ki", "setting": "[1]", "result": 7940, "unit": "nM"}, {"measurement": "Ki", "setting": "[2]", "result": 126, "unit": "nM"}]}
{"smiles": "CNC[C@H](O)[C@@H](O)[C@H](O)[C@H](O)CO.O=C(NCC12CC3CC(CC(C3)C1)C2)c1cc2nc[nH]c2cc1C(=O)N[C@@H](Cc1ccccc1)C(=O)Nc1cc(CO)cc(CO)c1", "values": [{"measurement": "Ki", "setting": "[1]", "result": 3980, "unit": "nM"}, {"measurement": "logD", "setting": "[4]", "result": 3.7}, {"measurement": "dose excreted", "setting": "[5]", "result": 22, "unit": "%"}]}
{"smiles": "CNC[C@H](O)[C@@H](O)[C@H](O)[C@H](O)CO.O=C(O)c1cc(NC(=O)c2[nH]c(-c3ccc4ccccc4c3)nc2CC2CCCCCC2)cc(C(=O)O)c1", "values": [{"measurement": "dose excreted", "setting": "[3]", "result": 53, "unit": "%"}, {"measurement": "Ki", "setting": "[1]", "result": 3160, "unit": "nM"}, {"measurement": "logD", "setting": "[4]", "result": 0.7}]}
{"smiles": "O=C(O)c1cc(NC(=O)c2[nH]c(-c3ccccc3)nc2CC23CC4CC(CC(C4)C2)C3)cc(C(=O)O)c1", "values": [{"measurement": "Ki", "setting": "[1]", "result": 3160, "unit": "nM"}, {"measurement": "Ki", "setting": "[2]", "result": 158, "unit": "nM"}]}
{"smiles": "O=C(O)c1cc(NC(=O)[C@H](Cc2ccccc2)NC(=O)c2cc3cc[nH]c3cc2C(=O)NCC23CC4CC(CC(C4)C2)C3)cc(C(=O)O)c1", "values": [{"measurement": "Ki", "setting": "[1]", "result": 3980, "unit": "nM"}, {"measurement": "Ki", "setting": "[2]", "result": 1, "unit": "nM"}]}
{"smiles": "CN(C(=O)c1cc2[nH]cnc2cc1C(=O)NCC12CC3CC(CC(C3)C1)C2)[C@@H](Cc1ccccc1)C(=O)Nc1cc(C(=O)O)cc(C(=O)O)c1", "values": [{"measurement": "Activity", "setting": "[6]", "result": 0.7}, {"measurement": "Ki", "setting": "[2]", "result": 25.1, "unit": "nM"}]}
